Results as given in PMC9683076 (Pharmacology Research & Perspectives, 2022).
Where two headings read alike, the source gives them in different places.

What was measured:
[1] = format: in vivo, human (healthy adult subjects)
How it was run: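 Single-centre, open-label, two-period study in healthy adults. Everolimus 0.75 mg given as a single dose alone on Period 1 Day 1. Blood concentrations gave Cmax, AUCinf, Tmax (median), C12 and t1/2. Natural-log parameters were compared by repeated-measures analysis.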

[2] = cited from earlier work
P-gp = settings: cited from earlier work
[3] = digoxin with the 3D regimen; cited from earlier work
[4] = cited from earlier work; remark: listed apart in the source
[5] = 2 mg single-dose sirolimus with ketoconazole 200 mg BID at steady state; cited from earlier work
[6] = format: in vivo, human (healthy adult subjects); remark: listed apart in the source
[7] = everolimus co-administered with the 3D regimen vs alone
[8] = sirolimus 2 mg single dose alone, Period 1 Day 1, N = 11, blood, geometric mean (geometric %CV)
[9] = sirolimus co-administered with the 3D regimen vs alone

SMILES: CO[C@H]1C[C@@H]2CC[C@@H](C)[C@@](O)(O2)C(=O)C(=O)N2CCCC[C@H]2C(=O)O[C@H]([C@H](C)C[C@@H]2CC[C@@H](OCCO)[C@H](OC)C2)CC(=O)[C@H](C)/C=C(\C)[C@@H](O)[C@@H](OC)C(=O)[C@H](C)C[C@H](C)/C=C/C=C/C=C/1C [Everolimus, everolimus]
- increase in AUCinf [1, 7]: 27 fold
- increase in Cmax [1, 7]: 4.7 fold
- increase in t 1/2 [1, 7]: 2.8 fold
- delay in Tmax ([1]; everolimus in the presence of the 3D regimen vs alone): 1 h
- AUC(0-inf) ([1]; human, blood, 0.75 mg): 41.9 ng·h/mL
- Cmax ([1]; human, blood, 0.75 mg): 3.33 ng/mL
- concentration at 12 h ([1]; human, blood, 0.75 mg): 0.513 ng/mL
- half-life ([1]; human, blood, 0.75 mg, t 1/2, everolimus 0.75 mg single dose alone, Period 1 Day 1, N = 12, blood, harmonic mean (pseudo-standard deviation)): 42 h
- half-life ([2]; everolimus): ~30 h

SMILES: Cc1cnc(C(=O)N[C@H]2CCCCC/C=C\[C@@H]3C[C@@]3(C(=O)NS(=O)(=O)C3CC3)NC(=O)[C@@H]3C[C@@H](Oc4nc5ccccc5c5ccccc45)CN3C2=O)cn1 [paritaprevir]
- P-gp inhibition (in vitro data) (P-gp): potential inhibitors of P‐gp

SMILES: COc1c(-c2ccc3cc(NS(C)(=O)=O)ccc3c2)cc(-n2ccc(=O)[nH]c2=O)cc1C(C)(C)C [dasabuvir]
- P-gp inhibition (in vitro data) (P-gp): potential inhibitors of P‐gp

SMILES: CC(C)c1nc(CN(C)C(=O)N[C@H](C(=O)N[C@@H](Cc2ccccc2)C[C@H](O)[C@H](Cc2ccccc2)NC(=O)OCc2cncs2)C(C)C)cs1 [ritonavir]
- P-gp inhibition (in vitro data) (P-gp): potential inhibitors of P‐gp

SMILES: C[C@H]1O[C@@H](O[C@H]2[C@@H](O)C[C@H](O[C@H]3[C@@H](O)C[C@H](O[C@H]4CC[C@@]5(C)[C@H](CC[C@@H]6[C@@H]5C[C@@H](O)[C@]5(C)[C@@H](C7=CC(=O)OC7)CC[C@]65O)C4)O[C@@H]3C)O[C@@H]2C)C[C@H](O)[C@@H]1O [digoxin]
- increase in AUC [3]: ≤ 16%
- increase in Cmax [3]: ≤ 16%

SMILES: Cc1ncc2n1-c1ccc(Cl)cc1C(c1ccccc1F)=NC2 [midazolam]
- increase in AUC ([4]; midazolam co-administered with boceprevir): 5.3 fold
- increase in AUC ([4]; midazolam co-administered with tipranavir/ritonavir): 26.9 fold

SMILES: CO[C@H]1C[C@@H]2CC[C@@H](C)[C@@](O)(O2)C(=O)C(=O)N2CCCC[C@H]2C(=O)O[C@H]([C@H](C)C[C@@H]2CC[C@@H](O)[C@H](OC)C2)CC(=O)[C@H](C)/C=C(\C)[C@@H](O)[C@@H](OC)C(=O)[C@H](C)C[C@H](C)/C=C/C=C/C=C/1C [Sirolimus, sirolimus]
- increase in Cmax [5]: 4.3 fold
- half-life ([6]; human, blood, 2 mg, t 1/2, sirolimus 2 mg single dose alone, Period 1 Day 1, N = 11, blood, harmonic mean (pseudo-standard deviation)): 96 h
- AUC(0-inf) ([6]; human, blood, oral, 2 mg): 178 ng·h/mL
- C24 [6, 8]: 1.14 (29) ng/m
- Cmax [6, 8]: 6.66 (33) ng/ml
- t 1/2 ([6]; sirolimus 2 mg single dose alone, Period 1 Day 1, N = 11, blood, harmonic mean (pseudo-standard deviation)): 96.3 (15) h
- Tmax ([6]; sirolimus 2 mg single dose alone, Period 1 Day 1, N = 11, blood, median (range)): 2.5 (1.5–4.0) h
- increase in dose-normalized AUCinf [6, 9]: 38 fold
- increase in dose-normalized Cmax [6, 9]: 6.4 fold
- increase in t 1/2 [6, 9]: 2.6 fold
- delay in Tmax ([6]; sirolimus in the presence of the 3D regimen vs alone): 3.5 h
- half-life ([2]; sirolimus): approximately 62 h
